# Runt-CBFb FRET – inhibitors of human RUNX1 Runt domain binding to CBFb; Q01196+Q13951; inhibition, % at 20 µM; AID 1496; Cerulean-Runt/Venus-CBFb FRET ratio 530/480, 1 h; hit rate 0.46% among 220,000;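 active means inhibition over about 50% at 20 µM in the single-dose screen, limit read from the data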
# Target sequence (Q01196 whole entry, looked up, the tested form may be a part): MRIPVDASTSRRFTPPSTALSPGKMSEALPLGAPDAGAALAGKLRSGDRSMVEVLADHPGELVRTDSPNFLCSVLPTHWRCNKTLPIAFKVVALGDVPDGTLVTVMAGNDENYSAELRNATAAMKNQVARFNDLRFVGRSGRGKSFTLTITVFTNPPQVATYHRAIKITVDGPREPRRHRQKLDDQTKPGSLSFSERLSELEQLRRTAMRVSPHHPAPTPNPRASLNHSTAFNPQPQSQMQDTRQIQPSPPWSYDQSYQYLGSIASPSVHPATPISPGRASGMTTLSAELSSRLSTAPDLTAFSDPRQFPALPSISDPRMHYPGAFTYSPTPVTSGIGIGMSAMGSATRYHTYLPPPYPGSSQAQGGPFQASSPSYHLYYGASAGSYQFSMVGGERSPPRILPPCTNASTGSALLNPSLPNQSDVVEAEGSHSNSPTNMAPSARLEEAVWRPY
# Target sequence (Q13951 whole entry, looked up, the tested form may be a part): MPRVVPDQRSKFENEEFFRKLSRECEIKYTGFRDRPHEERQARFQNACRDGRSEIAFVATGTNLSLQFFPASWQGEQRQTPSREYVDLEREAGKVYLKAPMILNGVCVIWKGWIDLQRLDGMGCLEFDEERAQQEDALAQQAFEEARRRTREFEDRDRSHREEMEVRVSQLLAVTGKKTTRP
#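 System: Cerulean-labeled Runt domain protein | Quantity: 100 nM of each labeled protein | Schedule: 1 h compound exposure, room temperature | Detection: Fluorescence energy transfer, 422 nm excitation, 530/480 nm emission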
# Runt-SMMHC FRET – Runt domain-CBFb-SMMHC interaction inhibition. Q01196+Q13951. Cerulean-Runt/Venus-CBFb-SMMHC FRET ratio 530/480, 1 h. inhibition, % at 20 µM. hit rate 0.74% among 220,000. AID 1434;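 active means mean inhibition across duplicate retests at 20 µM reaching about 50%, limit read from the data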;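 further: inhibitors lower the FRET ratio by blocking Runt binding to CBFb-SMMHC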
# RanGTP-Impb inh – inhibitors of RanGTP-importin-beta interaction, primary screen, biochemical, FRET, CFP-Ran, YFP-importin-beta, homogeneous; cell-free CFP-Ran/YFP-importin-beta FRET ratio; inhibition, % (no concentration beside the values); hit rate 1.1% among 300,000;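 active means more than half of the replicate wells show a fall in the fluorescence ratio signal beyond about 16%, limit read from the data, passing the limit was not always enough; inconclusive means exactly half of the replicate wells pass the set limit; inactive means fewer than half of replicates pass the limit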
# CaV13 FRET inh – Disruptors of the CACNA1D IQ motif to Ca2+-dependent inactivation inhibitor domain association, primary screening, Förster resonance energy transfer in intact living … | HEK cells, CFP/YFP FRET ICDI-IQ, plate reader, 10 min; percent FRET-ratio fall versus neutral wells | inhibition, % at 12.3 µM | hit rate 0.098% among 340,000 | AID 743397;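 active means mean replicate inhibition of at least 30% and at least 1% of replicates passing that level; inconclusive means only one of the two criteria is met; inactive means neither criterion is met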
# Hck-Nef inh – inhibitors of human Hck kinase activated by Nef. hit rate 0.68% among 220,000. P08631. inhibition, % at 20 µM. Recombinant Hck-YEEI plus Nef, Z-Lyte FRET kinase assay;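 active means Hck-Nef kinase inhibition above about 50%, limit read from the data; inactive means inhibition below that limit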
# Runt-CBFb TRFRET – Runt-CBFb binding inhibition | inhibition, % at 20 µM | shares compounds with Runt-CBFb FRET | TR-FRET RUNX1 Runt domain-CBFb binding | hit rate 20% among 480; in the data active means inhibition above about 40%
# Hits are given with their value; 0 = inactive; ? = inconclusive; - = no result given; + = active, no number. Hits are enriched below; roughly 1.5% of the tested compounds scored in any of these assays.
SMILES,Runt-CBFb FRET,Runt-SMMHC FRET,RanGTP-Impb inh,CaV13 FRET inh,Hck-Nef inh,Runt-CBFb TRFRET
Nc1c(C(=O)N/N=C/c2cccnc2)oc2nc(-c3ccco3)cc(-c3ccco3)c12,0,0,0,0,64.1,-
N=c1c(S(=O)(=O)c2ccc(F)cc2)cc2c(=O)n3ccccc3nc2n1CC1CCCO1 (stereo unspecified),-,-,175.0,0,-,-
Cc1c(Nc2c3ccccc3nc3ccccc23)c(=O)n(-c2ccccc2)n1C,114,0,56,165,0,0
Cc1ccccc1NC(=O)N1C2CCC1CC(O)(c1cccnc1)C2 (stereo unspecified),-,0,0,0,0,-
O=C(NCCCN1CCOCC1)c1ccc(S(=O)(=O)N2CCOCC2)cc1,0,0,0,-,0,-
COC(=O)c1ccc(C(=O)OC)c(NC(=S)N2CCCC2)c1,-,-,0,0,-,-
COC(=O)[C@@H](Cc1c[nH]c2ccccc12)NC(=O)CCC(=O)c1ccc(Br)cc1,-,-,0,0,-,-
CCN1CCN(c2ccc(S(=O)(=O)N3CCOCC3)cc2NC(=O)CCC(C)C)CC1,-,-,0,0,-,-
CCN(CC)CCCNC(=S)N(Cc1ccco1)Cc1cc2cc3c(cc2[nH]c1=O)OCCO3,0,0,0,0,0,-
Cc1cc(OCC(=O)OCC(=O)Nc2cccnc2Cl)ccc1Cl,-,-,-,0,-,-
N#CC1=C2SCCN2C(=O)C(C#N)C12CCCCC2 (stereo unspecified),56,0,0,0,0,0
CC1CCCCC1NC(=O)COC(=O)CN1C(=O)c2ccccc2C1=O (stereo unspecified),-,-,-,0,-,-
CCCOc1ccccc1-c1nc2c([nH]1)c(=O)[nH]c(=O)n2C,75,133,75,0,0,0
O=C(Nc1ccc(-c2nc3ccccc3[nH]2)cc1)c1ccc2c(c1)OCO2,0,0,0,0,0,-
CCOC(=O)c1ccc(N/C=C\C(=O)c2cccc(OC)c2)cc1,0,0,0,0,0,-
Oc1ccc(-c2csc(-c3cccnc3)n2)cc1O,53,0,0,0,0,68
CCN1CCc2nc(NC(=O)c3ccc4c(c3)OCCO4)sc2C1,51,112,80,0,0,0
CCCCC1(C)OC(=O)C(=Cc2ccc(-c3ccc(Cl)c(C(=O)O)c3)o2)C(=O)O1 (stereo unspecified),0,0,0,0,0,-
c1ccc(-c2onc3cc4c(cc23)OCCO4)cc1,77,104,0,0,0,0
Cc1c(CCC(=O)O)c(=O)oc2c(C)c3occ(-c4ccc(Cl)cc4)c3cc12,-,-,0,0,-,-
COc1cc2nc(NC(=O)c3ccco3)sc(=O)c2cc1OC,0,0,0,0,0,-
CCCCn1c(-c2ccncc2)nc2c1c(=O)[nH]c(=O)n2CC(C)C,75,0,0,0,0,0
Oc1ccc(C(=S)N2CCN(Cc3ccccc3)CC2)cc1,53,0,0,0,0,0
CCN1C(=O)c2cccc3c(S(=O)(=O)Nc4ccncc4)ccc1c23,0,0,0,-,0,-
COC(=O)Cc1c(C)c2ccc(O)c(CN3CCCC(C)C3)c2oc1=O (stereo unspecified),98.1,111.6,21.9,0,75.3,-
SMILES,Runt-CBFb FRET,Runt-SMMHC FRET,RanGTP-Impb inh,CaV13 FRET inh,Hck-Nef inh,Runt-CBFb TRFRET
CC(=O)Nc1ccc(S(=O)(=O)Nc2nc3ccccc3nc2Nc2ccccc2)cc1,0,0,0,0,0,-
O=c1oc2c3c4c(cc2s1)CCCN4CCC3,0,0,0,0,0,-
O=C(NC(=S)N1CCCCC1c1cccnc1)c1ccc(F)cc1 (stereo unspecified),-,-,19,0,-,-
O=C(Nc1ccc(Cl)c(-c2nc3ccccc3[nH]2)c1)c1ccc2c(c1)OCO2,65,0,0,0,0,0
CNC(=O)/C(C#N)=C/c1cn(CC(=O)NCc2ccco2)c2ccccc12,0,0,0,0,0,-
CN1C(=O)Cc2cc(S(=O)(=O)N3CCOCC3)ccc21,0,0,39,0,0,-
Cc1cccc(N2CCc3c2nc2ccc(Br)cc2c3N)c1,57,0,0,0,0,0
c1ccc(-c2cn3nc(-c4ccccc4)c(-c4ccccc4)nc3n2)cc1,-,0,0,0,0,-
O=C(O)c1cc(Cl)ccc1-c1ccc(/C=C/c2cc(C(F)(F)F)[nH]c(=O)n2)o1,52,92,0,0,0,0
Cn1nc(C(=O)Nc2sc3c(c2C#N)CCCC3)ccc1=O,0,0,0,0,0,-
Cc1ccc(C(=O)/C=C\C(=O)c2ccc(C)cc2)cc1,62,51,0,0,0,0
Cc1ccc(-c2ccc(/C=N/N=C3/NC(=O)C(CC(=O)O)S3)o2)c([N+](=O)[O-])c1 (stereo unspecified),0,0,0,0,0,-
COc1ccc2ccccc2c1C(O)c1nccn1C (stereo unspecified),55,115,0,0,0,0
CC1(C)C(N(O)C(=O)Nc2ccccc2)N(c2cccc(Cl)c2)C(=O)N1O (stereo unspecified),53,0,0,-,0,0
CCOC(=O)c1cc2c(=O)n3ccccc3nc2n(CC2CCCO2)c1=NC(=O)/C=C/c1ccccc1 (stereo unspecified),81,86,0,0,0,0
COc1cc(-c2nc3ccc(N4CCN(C)CC4)cc3[nH]2)cc(OC)c1OC,0,0,0,0,0,-
CC(C)n1cnc2c(Nc3ccc(F)c(Cl)c3)nc(NCCO)nc21,-,-,0,0,-,-
COCCN(C(=S)Nc1c(C)cc(C)cc1C)C(C)c1cccnc1 (stereo unspecified),51,0,?,0,0,0
CN(C)c1oc(/C=C/c2ccccc2)nc1C#N,63,122,0,-,71,0
CC(=O)Nc1ccc(C(=O)N(C)c2ccccc2)cc1,0,0,0,0,0,-
O=C(NCCN1CCOCC1)c1cc2sccc2n1Cc1ccc(F)cc1,0,0,0,0,0,-
FC(F)(F)c1cccc(-c2nc3nc(Cl)c(Cl)nc3[nH]2)c1,0,0,43,-,0,-
Oc1ccc(-c2cnns2)c(O)c1,73,-,0,0,0,58
NC(=O)c1c(NC(=O)c2ccccc2)sc2c1CCN(Cc1ccccc1)C2,-,-,0,+,-,-
CCOC(=O)C1CCN(CCC(=O)Nc2ccc(Br)c(C)c2)CC1,-,-,0,0,-,-
CCOC(=O)c1c(NC(=S)Nc2ccc(OCC)cc2)sc2c1CCN(C)C2,82,52,19,0,0,0
Cc1cc(C(=O)NCc2ccc(S(N)(=O)=O)cc2)cs1,0,0,0,0,0,-
CC1(C(=O)NS(=O)(=O)c2cccc(C#N)c2)CCN1C(=O)CC1CC1 (stereo unspecified),-,-,-,0,-,-
N#CC1(C#N)COC23CCCCC2C1(C#N)C(=N)O3 (stereo unspecified),63,80,31,0,0,0
O=C(O)c1ccccc1C(=O)Nc1nccs1,0,0,0,0,0,-

# Screens as filed in PubChem.
